Experimental data taken from ChEMBL document CHEMBL1154759, “Benzo[e]isoindole-1,3-diones as potential inhibitors of glycogen synthase kinase-3 (GSK-3). Synthesis, kinase inhibitory activity, zebrafish phenotype, and modeling of binding mode” (J Med Chem, 2010).
Active and inactive are the calls of the source. The calls are words filed in the database; no cut-off is given here.

Columns and labels:
[1] = target: T1, Glycogen synthase kinase-3 beta (Homo sapiens, UniProt P49841); experiment: Inhibition of human recombinant GSK3-beta at 1 uM by ELISA
In short: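 Recombinant human GSK3β (500 ng) with human tau-441 (1 μg) as substrate, in a 20 μL reaction with 10× kinase buffer stock (200 mM Tris-HCl pH 7.4, 100 mM MgCl2, 5 mM DTT) and ATP added from a 100 μM stock. Incubated 30 °C for 45 min. Phospho-tau pS396 measured by immunoassay at A450. Controls were DMSO and no-ATP.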
Target sequence in this assay (P49841 whole entry, looked up): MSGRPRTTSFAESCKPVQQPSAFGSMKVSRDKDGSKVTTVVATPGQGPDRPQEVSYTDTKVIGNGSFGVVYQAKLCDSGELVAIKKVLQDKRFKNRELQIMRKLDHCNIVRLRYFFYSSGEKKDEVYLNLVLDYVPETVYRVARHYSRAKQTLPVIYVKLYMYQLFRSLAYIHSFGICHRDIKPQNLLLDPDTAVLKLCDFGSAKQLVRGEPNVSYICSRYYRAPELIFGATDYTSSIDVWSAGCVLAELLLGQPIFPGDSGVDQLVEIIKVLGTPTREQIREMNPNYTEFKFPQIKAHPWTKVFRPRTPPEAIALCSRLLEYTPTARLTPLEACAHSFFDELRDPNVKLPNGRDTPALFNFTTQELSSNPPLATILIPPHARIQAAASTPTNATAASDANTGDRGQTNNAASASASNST

[2] = target: T1, Glycogen synthase kinase-3 beta; experiment: Inhibition of human recombinant GSK3-beta
In short: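 10× kinase buffer stock was 200 mM Tris-HCl pH 7.4, 100 mM MgCl2, 5 mM DTT; ATP added from a 100 μM stock. Incubated 30 °C for 45 min. Tau pS396 read by immunoassay at A450. DMSO and no-ATP controls were run. IC50 taken from activity curves.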
Target sequence in this assay (P49841 whole entry): as the sequence (P49841 whole entry, looked up) above

[3] = target: Cyclin-dependent kinase 4/cyclin D1 (Homo sapiens, UniProt P11802); experiment: Inhibition of human CDK4/cyclin D1 by ELISA; type: protein-complex assay
Chain of Cyclin-dependent kinase 4/cyclin D1 (P11802 whole entry): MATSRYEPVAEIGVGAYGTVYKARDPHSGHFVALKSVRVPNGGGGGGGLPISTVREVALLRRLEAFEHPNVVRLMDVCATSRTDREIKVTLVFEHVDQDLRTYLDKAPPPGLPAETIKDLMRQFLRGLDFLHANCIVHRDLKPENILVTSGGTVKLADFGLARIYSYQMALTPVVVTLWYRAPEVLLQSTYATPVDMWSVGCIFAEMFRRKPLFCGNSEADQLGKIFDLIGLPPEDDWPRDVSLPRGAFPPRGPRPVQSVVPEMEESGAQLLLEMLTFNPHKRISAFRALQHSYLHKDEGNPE
Chain of Cyclin-dependent kinase 4/cyclin D1 (P24385 whole entry, further chain): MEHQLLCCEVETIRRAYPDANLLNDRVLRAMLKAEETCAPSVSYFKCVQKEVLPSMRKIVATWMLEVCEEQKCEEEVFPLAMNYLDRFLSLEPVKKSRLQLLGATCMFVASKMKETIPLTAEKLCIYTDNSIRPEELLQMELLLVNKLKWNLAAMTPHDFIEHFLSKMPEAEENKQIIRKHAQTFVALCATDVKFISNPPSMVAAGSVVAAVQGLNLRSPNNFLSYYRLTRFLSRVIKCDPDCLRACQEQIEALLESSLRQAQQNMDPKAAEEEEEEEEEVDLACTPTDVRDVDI

[4] = Toxicity in Zebrafish embryos assessed as induction of eyeless phenotype during gastrulation at 25 uM after 3 days; type: tissue-based, Danio rerio, Embryo; details: in vivo, 72 h
In short: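 FLK-1:EGFP transgenic zebrafish embryos, six per well in 200 μL Holtfreter's buffer. Compound added at dome stage and embryos kept in compound solution up to 7 days. Heads examined at 1 and 3 dpf for eye phenotype. LiCl comparison: 0.3 M for 10 min, then buffer.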

[5] = target: Cyclin-dependent kinase 2/cyclin A (Homo sapiens, UniProt P24941); experiment: Inhibition of human CDK2/Cyclin A by ELISA; type: protein-complex assay
[6] = target: T1, Glycogen synthase kinase-3 beta; experiment: Inhibition of human recombinant GSK3-beta at 1 uM by ATP competitive assay
In short: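 Recombinant human GSK3β (60 ng) with tau-441 (400 ng) in 10× buffer stock (200 mM Tris-HCl pH 7.4, 100 mM MgCl2, 5 mM DTT). Inhibitor at 1 μM final, ATP varied, 20 μL, 30 °C for 45 min. Tau pS396 measured by immunoassay at A450. Activity (% of control) versus [ATP] fitted to a simple competitive-inhibition equation to give apparent Ki.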
Target sequence in this assay (P49841 whole entry): as the sequence (P49841 whole entry, looked up) above

Row | SMILES | Activity [1] | other results
1 | COC(=O)c1ccc2c3c(c(CCO)cc2c1)C(=O)NC3=O | Active | –
2 | COc1ccc2cc(C)c3c(c2c1)C(=O)NC3=O | Active | –
3 | COC(=O)c1ccc2cc(C)c3c(c2c1)C(=O)NC3=O | Active | –
4 | CCc1cc2ccc(C(=O)OC)cc2c2c1C(=O)NC2=O | Active | –
5 | CCc1cc2cc(C(=O)OC)ccc2c2c1C(=O)NC2=O | Active | –
6 | COC(=O)c1cccc2c3c(c(C)c(C)c12)C(=O)NC3=O | Active | –
7 | Cc1cc2ccc(Cl)cc2c2c1C(=O)NC2=O | Active | –
8 | COC(=O)c1cccc2c3c(c(C)cc12)C(=O)NC3=O | Active | –
9 | COC(=O)c1ccc2c3c(c(CC(C)O)cc2c1)C(=O)NC3=O (stereo not drawn) | Active | –
10 | COC(=O)c1ccc2c3c(c(CCOCc4ccccc4)cc2c1)C(=O)NC3=O | Active | –
11 | COC(=O)c1cccc2c3c(c(C(C)C)cc12)C(=O)NC3=O | Active | –
12 | COC(=O)c1cccc2c3c(c(CC(C)C)cc12)C(=O)NC3=O | Active | IC50 [2]: 486 nM; IC50 [3]: 6000 nM
13 | Cc1cc2ccccc2c2c1C(=O)NC2=O | Active | –
14 | COC(=O)c1ccc2c3c(c(C)c(C)c2c1)C(=O)NC3=O | Active | –
15 | CCc1cc2c(c3cc(OC)c(OC)cc13)C(=O)NC2=O | Active | Activity [4]: Not Active; IC50 [2]: 92 nM; IC50 [3]: 19000 nM
16 | COC(=O)c1ccc2c3c(c(CC(C)C)cc2c1)C(=O)NC3=O | Active | –
17 | COC(=O)c1ccc2c3c(c(C(C)C)cc2c1)C(=O)NC3=O | Active | –
18 | Cn1cc(C2=C(c3ccc(Cl)cc3Cl)C(=O)NC2=O)c2ccccc21 [SB-216763] | Active | Activity [4]: Not Active; IC50 [3]: 32000 nM; IC50 [5]: 269 nM
19 | COc1cc2c(C)cc3c(c2cc1OC)C(=O)NC3=O | Active | Activity [4]: Active; IC50 [2]: 270 nM; IC50 [3]: 16000 nM; IC50 [5]: 787 nM; Ki [6]: 259 nM
20 | COC(=O)c1ccc2c3c(c(CC(C)OCc4ccccc4)cc2c1)C(=O)NC3=O (stereo not drawn) | Active | –
21 | COC(=O)c1ccc2cc(CC(C)C)c3c(c2c1)C(=O)NC3=O | Active | –
22 | CCc1c(C)c2c(c3cc(C(=O)OC)ccc13)C(=O)NC2=O | Active | –
23 | CCCc1cc2c(C(=O)OC)cccc2c2c1C(=O)NC2=O | Active | –
24 | COC(=O)c1ccc2cc(C(C)C)c3c(c2c1)C(=O)NC3=O | Active | –
25 | CCc1cc2c(C(=O)OC)cccc2c2c1C(=O)NC2=O | Active | –
